Test results: the RNAGym collection of RNA variant scans (doi:10.1126/science.aae0568)
This sample holds only a part of the variants without activity.

B1: tRNA (parent)
chain: GUUCCGUUGGCGUAAUGGUAACGCGUCUCCCUCCUAAGGAGAAGACUGCGGGUUCGAGUCCCGUACGGAACG

Variants of: B1
Assay: yeast fitness relative to wild type (ratio to wild type); higher = fitter; tRNA-Arg(CCU), competitive growth, 37 C, YPD
In short: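 The tRNA-Arg(CCU) gene variants were made by chemical synthesis with a 3% per-site mutation rate at 69 sites and inserted at the native genomic locus of Saccharomyces cerevisiae. After pooling, the strains were competed in YPD at 37°C for 24 hours in six parallel replicates. Gene amplicons from the start population and each end population were read by 100-nucleotide paired-end sequencing, and Darwinian fitness relative to wild type was taken from genotype frequency changes. Genotypes needed ≥ 100 starting reads, and estimates < 0.5 were set to 0.5.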

Variant | yeast fitness
G10C A40G C62G | ≤ 0.5
G10C A14U U19A C22U C60U G68C | ≤ 0.5
G10C G51A | 0.585
G10C C30G C34G A57G C66U | 0.523
G10C G18A C66U | ≤ 0.5
G10A U32G C34A | ≤ 0.5
G10C G48A U54A A69C | ≤ 0.5
G10C A45G A65C A69C | 0.571
G10C G56A | 0.596
G10C A40U G50A | ≤ 0.5
G10C A36C G48A | ≤ 0.5
G10C G23C G48A G52A U53C C61A | 0.52
G10C C46G G51A G52A | ≤ 0.5
G10C A21G C22U C46U G56C | 0.58
G10C C24A G52A | ≤ 0.5
G10C C33G A36C | ≤ 0.5
G10C C34U A40C | 0.667
G10C A14U G25A C27U U53C C61U A70G | ≤ 0.5
G10A U47A A65C | ≤ 0.5
G10C A21U | 0.675
G10C C31A A65C A69C | ≤ 0.5
G10C C24G C49G | ≤ 0.5
G10C C24G C49U | ≤ 0.5
G10C A36G | 0.663

Variant | yeast fitness
G10C C29U C31U U54G A65U G67A | ≤ 0.5
G10C A14G C62U | ≤ 0.5
G10C C24G A70U | ≤ 0.5
G10C C49G A65G | 0.55
G10C A37U G58A | 0.608
G10C C22U C60U C61A G63C A65U | ≤ 0.5
G10C U13A A14G A20G C22A C24G C62G | ≤ 0.5
G10C G48A U54A | ≤ 0.5
G10C G18C A45C G56C A70C | ≤ 0.5
G10C C27U C66G | ≤ 0.5
G10C A14U U19A C22U C62U | ≤ 0.5
G10C A20C U28C A45G | ≤ 0.5
G10C A37G G52A C55G G58A | ≤ 0.5
G10A U26A G63A | ≤ 0.5
G10C A15U A37U | ≤ 0.5
G10C G18A C22U G63A | ≤ 0.5
G10C C29G A42U G58A G63A G67A | ≤ 0.5
G10C C33G U64C | ≤ 0.5
G10C C34A A40G A69U | 0.552
G10C C22A C29G C49G | ≤ 0.5
G10C C55A A65C G68A | ≤ 0.5
G10C C29A A40U C55G G67C | ≤ 0.5
G10C A45U C49G C60A | ≤ 0.5
G10C C33U A36G A43G | ≤ 0.5

Variant | yeast fitness
G10C C34A G67A | ≤ 0.5
G10C G12U C33U U35G | ≤ 0.5
G10C A14U G67A | ≤ 0.5
G10C A14U C62U G67U | ≤ 0.5
G10A U26A C27U C29A G48A C62A | ≤ 0.5
G10C C11G C22A C30G U53A | 0.653
G10C C11G C24G G67A | ≤ 0.5
G10C A14C C24U A70C | ≤ 0.5
G10C A45U G48A C55A | ≤ 0.5
G10C C22U C49U A70G | ≤ 0.5
G10C C31U A57C C62A A70U | ≤ 0.5
G10C C31U U35G | ≤ 0.5
G10C A43U G48A G51A | ≤ 0.5
G10C C49U C62U | ≤ 0.5
G10C G23C C33G C46A C66A | ≤ 0.5
G10C G12A A15G A69C | ≤ 0.5
G10C C22U C30G A40C G50A C60G | ≤ 0.5
G10C A14U U28A A57C | ≤ 0.5
G10A U26A C49U C66U | ≤ 0.5
G10C C29G G39A U64A | ≤ 0.5
G10C U13A A21U U26C C31U A43U G58A G63C A70C | ≤ 0.5
G10C G41C | 0.634
G10C C33U A40C | ≤ 0.5
G10C C55A | 0.568

Variant | yeast fitness
G10C C29U C46A | ≤ 0.5
G10C C24G C46U | 0.702
G10C C11U C27G A42G C55U | 0.785
G10A U35A G56A A65G C66U | ≤ 0.5
G10C C33A A45C C55U | ≤ 0.5
G10C G63A G68C | ≤ 0.5
G10C G12A A15G A36U C46U | ≤ 0.5
G10C C34G U59A | ≤ 0.5
G10C A14U C31G | ≤ 0.5
G10C G48A | 0.851
G10C G23A U35A A40U A42U C55G | ≤ 0.5
G10C G68C | 0.697
G10C C27U A36C C61U | 0.586
G10C A37U A45G C66U | ≤ 0.5
G10C C11U C29G A42U | ≤ 0.5
G10C C27U G38A C46G | 0.57
G10C C29U C46A A69U | 0.59
G10C A15C C46U | ≤ 0.5
G10C C34G A69U A70C | 0.711
G10C A45C U59C | ≤ 0.5
G10C A15C A43C | ≤ 0.5
G10C C24A C30G A40G U47G C55U | ≤ 0.5
G10C C22U C33U U35C | ≤ 0.5
G10C G50A U59A | ≤ 0.5

Variant | yeast fitness
G10C A15G U35A G44A C61A U64C | ≤ 0.5
G10C G12A C33G U47G | ≤ 0.5
G10C G50A C61G | 0.554
G10C C27G G38C G56A | 0.526
G10C A14G U28C G39A A65U | ≤ 0.5
G10C A36C C55U | ≤ 0.5
G10C C24U C29A A42G A45U C46G U47A G50A U64G | ≤ 0.5
G10C A14C A40C C60A G63A | ≤ 0.5
G10C C11A G18C C24U C66U | 0.529
G10C G44C C55G A69U | 0.59
G10C G12C C46A | ≤ 0.5
G10C C30U G51A G63A | ≤ 0.5
G10C C11G U13A A36G C55U | ≤ 0.5
G10C A14U U19A C22U U59G A65C | ≤ 0.5
G10A U32G | ≤ 0.5
G10C C31U U35G C62U | ≤ 0.5
G10C C11U C49A A65C | ≤ 0.5
G10A U35A | 0.62
G10A U35G | ≤ 0.5
G10A U35C | 0.582
G10C C34G U54C A70U | ≤ 0.5
G10C C34G C49U | ≤ 0.5
G10C C22G C30U C55U | ≤ 0.5
G10C A45U C60G C66G | ≤ 0.5

Variant | yeast fitness
G10C A36G A57U | ≤ 0.5
G10C C27G A42C C49A G67A | ≤ 0.5
G10C A20G C24U G38C A57C G63C | ≤ 0.5
G10C A15U C27A C49G U64A | ≤ 0.5
G10A U35G A37U U47C G56C A69C | ≤ 0.5
G10C A20C | 0.631
G10C A57U | 0.548
G10C A57G | 0.604
G10C G12C G39A C61U | ≤ 0.5
G10C C11U C22G C27G C33G A42C | ≤ 0.5
G10C A21C U26C C31A A42U | ≤ 0.5
G10A U47C | 0.589
G10A U47A | 0.815
G10C A15C C29G G48A | 0.643
G10C C29U | 0.589
G10C G44A A70C | ≤ 0.5
G10C C33A U35C G67C | 0.675
G10C A15U A37U A45C U47C G52C | ≤ 0.5
G10C C29A G68C | ≤ 0.5
G10C A36U C66U A70C | ≤ 0.5
G10C C33U G48C | ≤ 0.5
G10C A21C U26G C34U A40G G51A | 0.598
G10C C11U C29G C55U | 0.556
G10C A14G G39A A65U | ≤ 0.5

Variant | yeast fitness
G10C G12C | 0.645
G10C G12A | 0.757
G10C C33G A57G | ≤ 0.5
G10C C29G G39A | ≤ 0.5
G10C A21G G56A | ≤ 0.5
G10C A14C G52C | ≤ 0.5
G10C A21G C30A G38C C46U A70C | 0.869
G10C C24U C29G | 0.638
G10C A15C A21C A69U | ≤ 0.5
G10C C29A C46U C60G | ≤ 0.5
G10C C33A G48A G58A | ≤ 0.5
G10A U35C A45G C49G G56A A65C | ≤ 0.5
G10C G51A G63A | ≤ 0.5
G10C C22A U35C C60G C61U G63A | ≤ 0.5
G10C G12C C24U C29G G68C | ≤ 0.5
G10C A14C A15C A43U | ≤ 0.5
G10C A21G G23A | ≤ 0.5
G10C A14G C24A | ≤ 0.5
G10C C22A C33A | 0.538
G10C C24G C49G C55A | 0.683
G10C G41A G50C | ≤ 0.5
G10C G12C C33U U35G | 0.614
G10C A14G C66U | 0.505
